Experimental data pooled from the literature.
Protocols differ between the studies behind these lines. Values after ≈ are worked out from the molar mass of the structure shown.
Organism: Staphylococcus aureus

Compound	test	test system	setting	quantity	result
C=C[C@]1(C)C[C@@H](OC(=O)CS[C@@H]2C[C@H]3CC[C@@H](C2)N3C)[C@]2(C)[C@H](C)CC[C@]3(CCC(=O)[C@H]32)[C@@H](C)[C@@H]1O	microbial growth	MSSA	clinical isolate	MIC90	0.0625 µg/mL (≈ 0.121 µM)
CCCS(=O)(=O)Oc1cc(C=NNC(=O)CSc2nc3c(C)cccc3c(=O)n2-c2ccccc2)ccc1OC	microbial growth, well diffusion	MRSA	20 µg/mL	inhibition zone	2 mm
CNC(C)C1CCC(N)C(OC2C(N)CC(N)C(OC3OCC(C)(O)C(NC)C3O)C2O)O1 (stereo not drawn)	microbial killing, broth dilution	ATCC25923	24 h	MBC	8000 µM
CN(C)CCCN1c2ccccc2Sc2ccc(Cl)cc21	microbial killing, broth dilution	ATCC43300	18 h	MBC	64 µg/mL
CCS(=O)(=O)Oc1ccc(C=NNC(=O)CSc2nc3c(C)cccc3c(=O)n2-c2ccccc2)cc1	microbial growth, well diffusion	MRSA	20 µg/mL	inhibition zone	3 mm
O=C(/C=C/C=C/c1ccccc1)c1ccccc1OCc1cccc(Cl)c1	microbial growth, well diffusion	MTCC96	1000 µg/mL, 18 h	inhibition zone	7 mm
CCS(=O)(=O)Oc1ccc(C=NNC(=O)CSc2nc3c(C)cccc3c(=O)n2-c2ccccc2)cc1OC	microbial growth, well diffusion	MRSA	20 µg/mL	inhibition zone	3 mm
CN[C@H](CC(C)C)C(=O)N[C@H]1C(=O)N[C@@H](CC(N)=O)C(=O)N[C@H]2C(=O)N[C@H]3C(=O)N[C@H](C(=O)N[C@H](C(=O)O)c4cc(O)cc(O)c4-c4cc3ccc4O)[C@H](O)c3ccc(c(Cl)c3)Oc3cc2cc(c3O[C@@H]2O[C@H](CO)[C@@H](O)[C@H](O)[C@H]2O[C@H]2C[C@](C)(N)[C@H](O)[C@H](C)O2)Oc2ccc(cc2Cl)[C@H]1O	microbial growth, broth dilution	ATCC29213	–	MIC	0.67 µM (≈ 0.971 µg/mL)
CC(=O)NC[C@H]1CN(c2ccc(N3CCOCC3)c(F)c2)C(=O)O1	microbial growth	MRSA	clinical isolate	MIC90	2 µg/mL (≈ 5.93 µM)
O=C(/C=C/C=C/c1ccccc1)c1ccccc1OCc1ccc(F)cc1	microbial growth, well diffusion	MTCC96	1000 µg/mL, 18 h	inhibition zone	7 mm
CC1(C)S[C@@H]2[C@H](NC(=O)[C@H](N)c3ccccc3)C(=O)N2[C@H]1C(=O)O	microbial growth	MRSA	clinical isolate	MIC90	> 128 µg/mL
CCCS(=O)(=O)Oc1ccc(C=NNC(=O)CSc2nc3c(C)cccc3c(=O)n2-c2ccccc2)cc1OC	microbial growth, well diffusion	MRSA	20 µg/mL	inhibition zone	4 mm
COc1cc2c(cc1OC)[C@@H]1Cc3ccc(OC)c(OC)c3CN1CC2	microbial growth	–	24 h	MIC50	> 1600 µM
CN[C@H](CC(C)C)C(=O)N[C@H]1C(=O)N[C@@H](CC(N)=O)C(=O)N[C@H]2C(=O)N[C@H]3C(=O)N[C@H](C(=O)N[C@H](C(=O)O)c4cc(O)cc(O)c4-c4cc3ccc4O)[C@H](O)c3ccc(c(Cl)c3)Oc3cc2cc(c3O[C@@H]2O[C@H](CO)[C@@H](O)[C@H](O)[C@H]2O[C@H]2C[C@](C)(N)[C@H](O)[C@H](C)O2)Oc2ccc(cc2Cl)[C@H]1O	microbial growth	MSSA	clinical isolate	MIC90	1 µg/mL (≈ 0.69 µM)
Cc1cccc2c(=O)n(-c3ccccc3)c(SCC(=O)NN=Cc3ccc(OS(C)(=O)=O)cc3)nc12	microbial growth, well diffusion	MRSA	20 µg/mL	inhibition zone	2 mm
O=C(/C=C/C=C/c1ccccc1)c1ccccc1OCc1ccccc1Cl	microbial growth, well diffusion	MTCC96	1000 µg/mL, 18 h	inhibition zone	7 mm
CCS(=O)(=O)Oc1ccc(C=NNC(=O)CSc2nc3ccc(Cl)cc3c(=O)n2-c2ccccc2)cc1	microbial growth, well diffusion	MRSA	20 µg/mL	inhibition zone	2 mm
CC[C@H]1OC(=O)[C@H](C)[C@@H](O[C@H]2C[C@@](C)(OC)[C@@H](O)[C@H](C)O2)[C@H](C)[C@@H](O[C@@H]2O[C@H](C)C[C@H](N(C)C)[C@H]2O)[C@](C)(O)C[C@@H](C)/C(=N\OCOCCOC)[C@H](C)[C@@H](O)[C@]1(C)O	microbial growth	MSSA	clinical isolate	MIC90	64 µg/mL (≈ 76.5 µM)
